This is an account of results in PubChem BioAssay AID652250 (Vanderbilt Specialized Chemistry Center, 2013).

SMILES strings stand for the structures. Activity calls are given as the source filed them.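 The calls were made as follows: active = compounds leaving under half of the peptide-driven platelet calcium rise; inactive = the rest.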

The target in one test is Proteinase-activated receptor 4 (Homo sapiens) (UniProt Q96RI0). Briefly: PAR4 antagonists in human platelets, cell-based, single concentration, washed platelets, Fluo4 calcium (AID 652250). The following applies: PAR4-AP calcium Fluo4 fluorescence. In outline: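 System: Fluo4-AM-loaded washed human platelets; Probe or stimulus: 80 µM PAR4-AP; Signal: fluorescence at 480/540 nm, 1 s intervals; Replicates: triplicate wells.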
Sequence of Proteinase-activated receptor 4 (Homo sapiens) (Q96RI0 whole entry, looked up): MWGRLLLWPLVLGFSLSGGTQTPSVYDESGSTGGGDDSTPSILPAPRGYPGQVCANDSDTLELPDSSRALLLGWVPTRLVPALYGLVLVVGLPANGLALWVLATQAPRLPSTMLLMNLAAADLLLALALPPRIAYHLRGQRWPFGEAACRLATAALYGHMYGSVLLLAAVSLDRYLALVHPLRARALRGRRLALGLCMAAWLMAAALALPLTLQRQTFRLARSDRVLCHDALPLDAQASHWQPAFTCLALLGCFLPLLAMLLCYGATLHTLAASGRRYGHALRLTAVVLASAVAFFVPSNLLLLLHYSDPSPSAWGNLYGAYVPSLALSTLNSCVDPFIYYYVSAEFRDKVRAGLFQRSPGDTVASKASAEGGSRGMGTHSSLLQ
One may read the IC50 as the concentration at which inhibition is half-maximal. For `COc1ccc(-c2cn(Cc3ccccc3)c3ccccc23)cn1`, the IC50 was 5.4 µM.

Regarding `COc1ccc(-c2cn(Cc3cccc(Cl)c3)c3ccccc23)cn1`, the IC50 is 3.13 µM.

With `COc1ccc(-c2cn(Cc3cccc(S(C)(=O)=O)c3)c3ccccc23)cn1`, the IC50 was 10 µM.

For the compound `COc1ccc(-c2cn(Cc3cccc(F)c3)c3ccccc23)cn1`, the IC50 was 3.85 µM.

Turning to `COc1ccc(-c2cn(Cc3cccc(Br)c3)c3ccccc23)cn1`, the IC50 was 5.27 µM.

Still in this test, the particulars now being: PAR4-AP calcium Fluo4 fluorescence, at 10 µM, stronger effect = lower value.
Turning to `Cc1ccc(-n2cc(-c3ccccc3)c3c(N4CCCC4)ncnc32)cc1Cl`, the “% of max PAR4-AP calcium response” value is “inactive”.

For the compound `CCn1c(C(=O)O)c(CC(=O)N(C)c2ccc(F)cc2)c2ccccc21`, the “% of max PAR4-AP calcium response” value was “inactive”.

For `CCn1ccc(C(=O)Nc2sc(C(=O)OC)c(C)c2C(=O)OC)n1`, the “% of max PAR4-AP calcium response” value was “inactive”.

On to `Cn1cc(CC(=O)NCCCN2CCCC2=O)c2ccccc21`, for which the “% of max PAR4-AP calcium response” value was “inactive”.

Consider `OCCCNc1ncnc2c1c(-c1ccccc1)cn2-c1cccc(Cl)c1`, for which the “% of max PAR4-AP calcium response” value is “inactive”.

As for `CNc1ccccc1-n1ccc(-c2ccccc2)n1`, the “% of max PAR4-AP calcium response” value was “inactive”.

Take `O=C(c1ccccc1F)n1c2c(c3ccccc31)CCCC2`: the “% of max PAR4-AP calcium response” value was “inactive”.

With `c1ccc(Cn2cc(-c3cncnc3)c3ccccc32)cc1`, the “% of max PAR4-AP calcium response” value was “inactive”.

Consider `Clc1ccc(-n2cc(-c3ccccc3)c3c(NCc4ccc5c(c4)OCO5)ncnc32)cc1`, for which the “% of max PAR4-AP calcium response” value was “inactive”.

`O=C(Cn1cc(C(=O)C(F)(F)F)c2ccccc21)NC1CCCCCC1`: the “% of max PAR4-AP calcium response” value was “inactive”.

In the case of `Cc1c(C)n(CC(O)CNCc2ccccc2)c2ccccc12` (centres undefined), the “% of max PAR4-AP calcium response” value is “inactive”.

Turning to `Cc1ccc(-n2nc(C(=O)N3CCC(C#N)CC3)c3c4ccccc4n(C)c3c2=O)cc1`, the “% of max PAR4-AP calcium response” value is “inactive”.

For the compound `O=C(c1cn(CCCOc2ccccc2)c2ccccc12)C(F)(F)F`, the “% of max PAR4-AP calcium response” value was “inactive”.

For the compound `Fc1cccc(Cn2cc(C(=S)N3CCCCC3)c3ccccc32)c1`, the “% of max PAR4-AP calcium response” value was “inactive”.

`COc1ccc(-c2cn(Cc3ccccc3)c3ccccc23)c(OC)n1`: the “% of max PAR4-AP calcium response” value is “inactive”.

In the case of `CC(=O)n1cc(C2C(=O)NN=C2C)c2ccccc21` (centres undefined), the “% of max PAR4-AP calcium response” value was “inactive”.

As to `COc1ccc2c(c1)c(CC(=O)N1CCC(C(N)=O)CC1)c(C)n2C(=O)c1ccc(Cl)cc1`, the “% of max PAR4-AP calcium response” value was “inactive”.

As for `O=C(N/N=C/c1ccncc1)c1ccn(Cc2ccc(Cl)cc2Cl)n1`, the “% of max PAR4-AP calcium response” value is “inactive”.

In the case of `O=C(c1cn(CCOc2ccc(F)cc2)c2ccccc12)C(F)(F)F`, the “% of max PAR4-AP calcium response” value was “inactive”.

`CN(C)CCNC(=O)Cc1cn(C)c2ccccc12`: the “% of max PAR4-AP calcium response” value was “inactive”.

As for `NC(=O)C1CCN(c2ncnc3c2c(-c2ccccc2)cn3-c2ccc(Cl)cc2)CC1`, the “% of max PAR4-AP calcium response” value was “inactive”.

`OCc1cn(Cc2ccc(Cl)c(Cl)c2)c2ccccc12`: the “% of max PAR4-AP calcium response” value is “inactive”.

`CCn1ccc(C(=O)Nc2ccc(Cl)cc2Cl)n1`: the “% of max PAR4-AP calcium response” value is “inactive”.

In the case of `Fc1ccccc1Cn1cc(C(=S)N2CCOCC2)c2ccccc21`, the “% of max PAR4-AP calcium response” value is “inactive”.

As to `CCCCNC(=O)n1ccc(C(=O)Nc2ccc(C)cc2C)n1`, the “% of max PAR4-AP calcium response” value is “inactive”.

Turning to `CCN(CC)CC(O)Cn1c(C)c(-c2ccccc2)c2cc([N+](=O)[O-])ccc21` (centres undefined), the “% of max PAR4-AP calcium response” value was “inactive”.

As to `Cc1cc(F)ncc1-c1cn(Cc2ccccc2)c2ccccc12`, the “% of max PAR4-AP calcium response” value was “inactive”.

In the case of `Cn1cc(CC(=O)NCCN2CCOCC2)c2ccccc21`, the “% of max PAR4-AP calcium response” value is “inactive”.

As to `c1ccc(COc2ccc(-c3cn(Cc4ccccc4)c4ccccc34)cc2)cc1`, the “% of max PAR4-AP calcium response” value is “inactive”.

For the compound `NS(=O)(=O)c1ccc(CCNc2ncnc3c2c(-c2ccccc2)cn3-c2cccc(Cl)c2)cc1`, the “% of max PAR4-AP calcium response” value is “inactive”.

For `COc1ccc2c(c1)c(C(=O)N1CCCC1)c(C)n2Cc1ccccc1`, the “% of max PAR4-AP calcium response” value was “inactive”.

`Cc1ccc(-n2c(/C=C/c3cn(C)c4ccccc34)nc3ccccc3c2=O)cc1`: the “% of max PAR4-AP calcium response” value is “inactive”.

In the case of `Cc1c(C)n(C(=O)CSc2ncccn2)c2ccccc12`, the “% of max PAR4-AP calcium response” value is “inactive”.

On to `CCN1CCN(c2ncnc3c2c(-c2ccccc2)cn3-c2ccc(Br)cc2)CC1`, for which the “% of max PAR4-AP calcium response” value was “inactive”.

`COc1ccc(-n2cc(-c3ccccc3)c3c(NCCO)ncnc32)cc1`: the “% of max PAR4-AP calcium response” value is “inactive”.

Consider `CCOc1ccc(NCC(O)Cn2c(C)c(C)c3ccccc32)cc1` (centres undefined), for which the “% of max PAR4-AP calcium response” value is “inactive”.

Take `Fc1ccc(OCCn2cc(C(=S)N3CCCCC3)c3ccccc32)cc1`: the “% of max PAR4-AP calcium response” value was “inactive”.

`c1ccc(CN2CCN(c3ncnc4c3c(-c3ccccc3)cn4-c3ccccc3)CC2)cc1`: the “% of max PAR4-AP calcium response” value was “inactive”.

Consider `OC(CNCc1ccccc1)Cn1c2c(c3ccccc31)CCCC2` (centres undefined), for which the “% of max PAR4-AP calcium response” value was “inactive”.

For `CC(=O)n1cc(-c2ccncc2)c2ccccc21`, the “% of max PAR4-AP calcium response” value is “inactive”.

Regarding `Cc1ccc(OCCCn2cc(C(=O)C(F)(F)F)c3ccccc32)cc1`, the “% of max PAR4-AP calcium response” value was “inactive”.

On to `Cc1cc(OCCn2cc(C(=S)N3CCOCC3)c3ccccc32)ccc1Cl`, for which the “% of max PAR4-AP calcium response” value was “inactive”.

In the case of `FC(F)(F)Oc1ccc(-c2cn(Cc3ccccc3)c3ccccc23)cc1`, the “% of max PAR4-AP calcium response” value is “inactive”.

With `COc1cc(NC(=O)c2ccc3c(c2)c(C)c(C)n3C)cc(OC)c1`, the “% of max PAR4-AP calcium response” value is “inactive”.

For the compound `COc1ccc2c(c1)c(C(=O)OCCN(C)C)c(C)n2C`, the % of max PAR4-AP calcium response is 37.4%.

`COc1ccccc1NS(=O)(=O)c1ccc(NC(=O)c2ccc3c(c2)c(C)c(C)n3C)cc1`: the “% of max PAR4-AP calcium response” value was “inactive”.

For `Fc1ccc(OCCn2cc(C(=S)N3CCOCC3)c3ccccc32)cc1`, the % of max PAR4-AP calcium response is 38%.

As to `COc1cc(Nc2ncnc3c2c(-c2ccccc2)cn3-c2ccccc2)cc(OC)c1OC`, the “% of max PAR4-AP calcium response” value was “inactive”.

For `CCCNc1ncnc2c1c(-c1ccccc1)cn2-c1ccccc1`, the “% of max PAR4-AP calcium response” value is “inactive”.

For `COc1ccc2c(c1)c(C(=O)CNc1nc(C)cs1)c(C)n2C`, the “% of max PAR4-AP calcium response” value was “inactive”.

On to `Cc1cc(C)nc(SCC(=O)n2c(C)c(C)c3ccccc32)n1`, for which the “% of max PAR4-AP calcium response” value is “inactive”.

With `COc1ccccc1OCCn1cc(C(=S)N2CCCC2)c2ccccc21`, the “% of max PAR4-AP calcium response” value is “inactive”.

In the case of `CCn1c(COC)c(-c2ccccc2)c2cc([N+](=O)[O-])ccc21`, the “% of max PAR4-AP calcium response” value was “inactive”.

Consider `CC(C)Sc1ncnc2c1c(-c1ccccc1)cn2-c1cccc(F)c1`, for which the “% of max PAR4-AP calcium response” value was “inactive”.

`FC(F)(F)c1cccc(-n2cc(-c3ccccc3)c3c(NCCN4CCOCC4)ncnc32)c1`: the “% of max PAR4-AP calcium response” value is “inactive”.

As for `OCCc1c(-c2ccccc2)n(Cc2ccccc2)c2ccccc12`, the “% of max PAR4-AP calcium response” value is “inactive”.

`CCN(CC)c1ncnc2c1c(-c1ccccc1)cn2-c1ccc(C)c(Cl)c1`: the “% of max PAR4-AP calcium response” value was “inactive”.

In the case of `Cc1ccc(-n2cc(-c3ccccc3)c3c(NCc4ccc5c(c4)OCO5)ncnc32)cc1Cl`, the “% of max PAR4-AP calcium response” value is “inactive”.

In the case of `COc1ccc2c(c1)c(C(C)=O)c(C)n2-c1cccc(Br)c1`, the “% of max PAR4-AP calcium response” value was “inactive”.

Regarding `COc1ccc(Br)cc1CNC(=O)CCCc1cn(C)c2ccccc12`, the “% of max PAR4-AP calcium response” value was “inactive”.

Regarding `Cc1nc(-c2cnn(-c3ccccc3)c2)c2cc(C)oc2n1`, the “% of max PAR4-AP calcium response” value was “inactive”.

`Cc1c(C)n(CC(O)CNCCO)c2ccccc12` (centres undefined): the “% of max PAR4-AP calcium response” value is “inactive”.

For `Cc1ccc(-n2cc(-c3ccccc3)c3c(NCC4CCCO4)ncnc32)cc1Cl` (centres undefined), the “% of max PAR4-AP calcium response” value was “inactive”.

Take `OCCCc1cn(-c2ccccc2)c2ccccc12`: the “% of max PAR4-AP calcium response” value was “inactive”.

In the case of `FC(F)(F)c1cccc(-c2cn(Cc3ccccc3)c3ccccc23)c1`, the “% of max PAR4-AP calcium response” value was “inactive”.

Take `Cc1ccc(C)c(NC(=O)Cn2cc(C(=O)C(F)(F)F)c3ccccc32)c1`: the “% of max PAR4-AP calcium response” value was “inactive”.

With `COc1ccc(-c2cn(Cc3cccc(-c4ccsc4)c3)c3ccccc23)cn1`, the “% of max PAR4-AP calcium response” value was “inactive”.

With `Cc1cn(CC(=O)c2ccccc2)c2ccccc12`, the “% of max PAR4-AP calcium response” value was “inactive”.

With `O=C(c1cn(CCOc2ccc3c(c2)OCO3)c2ccc(Br)cc12)C(F)(F)F`, the “% of max PAR4-AP calcium response” value is “inactive”.

On to `COc1cc(OC)cc(-c2cn(Cc3ccccc3)c3ccccc23)c1`, for which the “% of max PAR4-AP calcium response” value was “inactive”.

On to `Cn1cc(CC(=O)NCc2cccs2)c2ccccc21`, for which the “% of max PAR4-AP calcium response” value is “inactive”.

Take `CC(=O)c1ccc(N2CCN(c3ncnc4c3c(-c3ccccc3)cn4-c3ccccc3)CC2)cc1`: the “% of max PAR4-AP calcium response” value is “inactive”.

`O=C(c1cn(CCOc2ccccc2F)c2ccccc12)C(F)(F)F`: the “% of max PAR4-AP calcium response” value is “inactive”.

Turning to `CCOc1ncc(-c2cn(Cc3ccccc3)c3ccccc23)cn1`, the “% of max PAR4-AP calcium response” value was “inactive”.

For `O=C(Cn1cc(C(=O)C(F)(F)F)c2cc(Br)ccc21)N1CCCCC1`, the “% of max PAR4-AP calcium response” value was “inactive”.

With `Cn1cnnc1SCC(=O)n1c2c(c3ccccc31)CCCC2`, the “% of max PAR4-AP calcium response” value was “inactive”.

Consider `Cc1ccc(-n2cc(-c3ccccc3)c3c(NC4CCCC4)ncnc32)cc1Cl`, for which the “% of max PAR4-AP calcium response” value is “inactive”.

With `CC(=O)n1cc(C(C[N+](=O)[O-])SCc2ccccc2)c2ccccc21` (centres undefined), the “% of max PAR4-AP calcium response” value was “inactive”.

In the case of `N#Cc1ccc(-c2cn(Cc3ccccc3)c3ccccc23)cc1`, the “% of max PAR4-AP calcium response” value is “inactive”.
